Test results from ChEMBL document CHEMBL1134766, “Synthesis of 2beta-acyl-3beta-(substituted naphthyl)-8-azabicyclo[3.2.1]octanes and their binding affinities at dopamine and serotonin transport sites” (J Med Chem, 2001).

Tests used:
[1] = biological target: Sodium-dependent dopamine transporter (Rattus norvegicus, UniProt P23977); test: Inhibitory activity in displacing [125I]- RTI-55 binding to dopamine transporter in rat striatal membranes; assay type: cell membranes, Striatum, Membrane
Outline: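 Nonspecific binding was defined with 1 µM WF-23. Curves were fitted by nonlinear regression, and IC50 is reported because binding at this transporter is multiphasic. Values are mean ± SEM of ≥3 experiments, each run in triplicate.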

[2] = biological target: Sodium-dependent serotonin transporter (Rattus norvegicus, UniProt P31652); test: Affinity for the displacement of [3H]paroxetine binding to serotonin transporter (SERT) in rat frontal cortex membranes; assay type: cell membranes, Membrane
Outline: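 Displacement of 0.4 nM [3H]paroxetine in frontal cortex membranes (50 mg original wet weight) dissected from frozen Sprague-Dawley rat brains, using 7-10 analogue concentrations. Nonspecific binding was defined with 10 µM fluoxetine. Ki was obtained by nonlinear curve fitting and the Cheng-Prusoff equation. Values are mean ± SEM of ≥3 experiments, each in triplicate.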

[3] = biological target: Monoamine transporters; serotonin & dopamine (Rattus norvegicus) (UniProt P31652+P23977); test: SERT/DAT (serotonin transporter/dopamine transporter) binding potency ratio; assay type: protein assay
[4] = biological target: Norepinephrine transporter (Rattus norvegicus, UniProt Q9WTR4); test: Affinity for the displacement of [3H]paroxetine binding to norepinephrine transporter (NET) in rat frontal cortex membranes; assay type: cell membranes, Membrane
Sequence of Norepinephrine transporter (Q9WTR4 whole entry): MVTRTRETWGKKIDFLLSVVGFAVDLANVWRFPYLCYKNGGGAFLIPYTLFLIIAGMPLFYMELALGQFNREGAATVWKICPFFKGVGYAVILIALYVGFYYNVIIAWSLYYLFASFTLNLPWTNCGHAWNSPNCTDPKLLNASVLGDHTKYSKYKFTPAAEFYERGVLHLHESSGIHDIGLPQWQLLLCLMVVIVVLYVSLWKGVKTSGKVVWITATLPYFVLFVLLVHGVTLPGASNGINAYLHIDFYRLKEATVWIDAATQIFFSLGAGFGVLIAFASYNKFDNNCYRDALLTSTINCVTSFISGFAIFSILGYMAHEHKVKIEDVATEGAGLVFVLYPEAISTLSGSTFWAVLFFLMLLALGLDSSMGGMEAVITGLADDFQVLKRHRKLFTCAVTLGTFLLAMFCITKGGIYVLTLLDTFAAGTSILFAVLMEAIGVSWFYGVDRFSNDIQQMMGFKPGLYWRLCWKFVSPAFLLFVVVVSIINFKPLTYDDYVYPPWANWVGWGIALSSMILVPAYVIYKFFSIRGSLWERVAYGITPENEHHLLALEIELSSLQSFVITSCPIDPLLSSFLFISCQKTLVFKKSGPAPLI

Sequence of Sodium-dependent serotonin transporter (P31652 whole entry): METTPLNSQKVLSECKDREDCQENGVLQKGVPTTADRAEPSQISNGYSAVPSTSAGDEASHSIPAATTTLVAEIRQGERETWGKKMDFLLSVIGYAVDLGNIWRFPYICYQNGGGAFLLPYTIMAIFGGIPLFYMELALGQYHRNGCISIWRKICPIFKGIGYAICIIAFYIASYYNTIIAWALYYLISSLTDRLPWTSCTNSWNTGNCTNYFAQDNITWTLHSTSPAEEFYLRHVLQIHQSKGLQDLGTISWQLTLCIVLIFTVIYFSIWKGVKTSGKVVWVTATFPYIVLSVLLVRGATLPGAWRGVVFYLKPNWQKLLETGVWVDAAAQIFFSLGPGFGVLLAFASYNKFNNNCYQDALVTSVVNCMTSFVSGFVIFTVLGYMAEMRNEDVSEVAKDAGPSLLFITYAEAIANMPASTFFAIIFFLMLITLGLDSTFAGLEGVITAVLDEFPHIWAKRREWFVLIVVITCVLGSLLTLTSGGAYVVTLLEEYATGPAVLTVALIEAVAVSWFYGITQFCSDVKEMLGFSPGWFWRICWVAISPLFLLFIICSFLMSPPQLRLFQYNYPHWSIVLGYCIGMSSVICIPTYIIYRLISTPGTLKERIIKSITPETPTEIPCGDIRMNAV
Sequence of Monoamine transporters; serotonin & dopamine (Rattus norvegicus) (P23977 whole entry, looked up): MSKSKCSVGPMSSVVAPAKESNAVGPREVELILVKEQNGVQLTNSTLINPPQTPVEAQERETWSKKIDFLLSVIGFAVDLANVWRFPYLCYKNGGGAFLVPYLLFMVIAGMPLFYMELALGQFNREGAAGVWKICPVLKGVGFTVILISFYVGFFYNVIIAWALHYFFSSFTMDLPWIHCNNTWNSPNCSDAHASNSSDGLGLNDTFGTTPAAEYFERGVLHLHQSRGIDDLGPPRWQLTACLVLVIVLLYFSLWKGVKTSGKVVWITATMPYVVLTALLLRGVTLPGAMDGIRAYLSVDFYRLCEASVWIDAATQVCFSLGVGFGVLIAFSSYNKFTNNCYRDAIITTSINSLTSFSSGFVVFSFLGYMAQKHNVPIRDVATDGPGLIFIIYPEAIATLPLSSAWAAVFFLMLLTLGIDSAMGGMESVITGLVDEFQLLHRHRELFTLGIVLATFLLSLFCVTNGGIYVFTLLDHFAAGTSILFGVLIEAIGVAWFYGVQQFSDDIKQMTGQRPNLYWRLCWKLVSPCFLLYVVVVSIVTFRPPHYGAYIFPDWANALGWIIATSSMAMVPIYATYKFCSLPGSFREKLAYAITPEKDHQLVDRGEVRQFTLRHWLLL
Sequence of Monoamine transporters; serotonin & dopamine (Rattus norvegicus) (P31652 whole entry, looked up): as the sequence (P31652 whole entry) above
Sequence of Sodium-dependent dopamine transporter (P23977 whole entry): as the sequence (P23977 whole entry, looked up) above

SMILES | IC50 [1] [nM] | Ki [2] [nM] | Potency ratio [3] | Ki [4] [nM]
CCC(=O)C1C(c2ccc3cc(OC)ccc3c2)CC2CCC1N2C (configuration not stated) | 0.13 | 2.24 | 0.05 | 
CCC(=O)C1C(c2ccc3ccccc3c2)CC2CCC1N2C (stereo in doubt) [listing 1 of 2 here] | 2.51 | 16.4 |  | 68
CC(=O)C1C(c2cccc3ccccc23)CC2CCC1N2C (stereo in doubt; form 1) [listing 1 of 2 here] | 97 | 217 |  | 
CC(=O)C1C(c2cccc3ccccc23)CC2CCC1N2C (stereo in doubt; form 2) [listing 1 of 2 here] |  |  | 0.4 | 
CC(=O)C1C(c2ccc3ccccc3c2)CC2CCC1N2C (configuration not stated) | 1.27 |  | 1.2 | 4.9
C=C(C)c1c(OC)ccc2cc(C3CC4CCC(C3C(=O)CC)N4C)ccc12 (configuration not stated) | 45 | 88 | 0.5 | 2330
CCC(=O)C1C(c2ccc3ccccc3c2)CC2CCC1N2C (stereo in doubt) [listing 2 of 2 here] |  |  | 0.15 | 
CC(=O)C1C(c2cccc3ccccc23)CC2CCC1N2C (stereo in doubt; form 2) [listing 2 of 2 here] |  |  |  | 165
CCC(=O)C1C(c2ccc(C)c3ccccc23)CC2CCC1N2C (configuration not stated) | 25.1 | 8.99 | 3 | 163
CCC(=O)C1C(c2ccc3c(C(C)=O)c(OC)ccc3c2)CC2CCC1N2C (configuration not stated) | 12.6 | 15.8 | 0.8 | 498
CCC(=O)C1C(c2ccc3cc(CC)ccc3c2)CC2CCC1N2C (configuration not stated) | 0.15 | 0.38 | 0.4 | 27.7
CCC(=O)C1C(c2ccc3c([N+](=O)[O-])c(OC)ccc3c2)CC2CCC1N2C (configuration not stated) | 148 | 15 | 10 | 
CCC(=O)C1C2CCC(CC1c1ccc3ccccc3c1)N2 (configuration not stated) | 0.03 | 0.23 | 0.13 | 2.05
CC(C)C(=O)C1C(c2ccc3ccccc3c2)CC2CCC1N2C (configuration not stated) | 0.25 | 2.08 | 0.12 | 37.6
CCC(=O)C1C(c2ccc3c(CC)c(OC)ccc3c2)CC2CCC1N2C (configuration not stated) | 30.8 | 7.55 | 4.1 | 3360
CCC(=O)C1C(c2ccc3ccccc3c2)CC2CCC1N2C (stereo in doubt; 8) |  |  | 0.3 | 
CC(=O)C1C(c2cccc3ccccc23)CC2CCC1N2C (stereo in doubt; form 1) [listing 2 of 2 here] |  |  | 0.45 | 
CCC(=O)C1C(c2ccc3ccc(I)cc3c2)CC2CCC1N2C (configuration not stated) | 0.45 | 0.47 | 0.5 | 
CCC(=O)C1C(c2ccc(CC)c3ccccc23)CC2CCC1N2C (configuration not stated) | 75.1 | 175 | 0.7 | 4770
CCC(=O)C1C(c2ccc(C)cc2)CC2CCC1N2C (configuration not stated) |  |  | 0.06 | 65
CCC(=O)C1C(c2cccc3ccccc23)CC2CCC1N2C (configuration not stated) |  |  | 0.3 | 49
CCC(=O)C1C(c2ccc3cc(C(C)C)ccc3c2)CC2CCC1N2C (configuration not stated) | 0.39 | 1.97 | 0.2 | 
CCC(=O)C1C(c2ccc(C(C)C)c3ccccc23)CC2CCC1N2C (configuration not stated) | 225 | 136 | 2 | > 10000
CCC(=O)C1C(c2ccc3c(I)c(OC)ccc3c2)CC2CCC1N2C (configuration not stated) | 1.31 | 2.27 | 0.6 | 781
CCC(=O)C1C(c2ccc3cc(I)ccc3c2)CC2CCC1N2C (configuration not stated) | 0.35 | 0.37 | 1 | 
